Measurements from ChEMBL document CHEMBL1138579, “Synthesis of alkenyldiarylmethanes (ADAMs) containing benzo[d]isoxazole and oxazolidin-2-one rings, a new series of potent non-nucleoside HIV-1 reverse transcriptase inhibitors” (Eur J Med Chem, 2009).
pIC50: −log10 of the molar value.

Target: Human immunodeficiency virus type 1 reverse transcriptase (Human immunodeficiency virus 1, UniProt Q72547)
Assay: Inhibition of HIV1 recombinant reverse transcriptase assessed as incorporation of [32P]GTP into poly(rC).oligo(dG) (rCdG) homopolymer template primer
How it was run: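 Purified recombinant HIV-1 RT, p66/51 heterodimer. Activity followed by [32P]GTP incorporation into poly(rC)·oligo(dG) homopolymer template-primer. IC50 taken as the mean of at least two separate experiments.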

Going from `COc1noc2c(C)cc(C(=CCCN3CCOC3=O)c3cc(C)c4onc(OC)c4c3)cc12` to `COc1noc2c(C)cc(/C(=C\CCN3CCOC3=O)c3cc(C)c4oc(=O)n(C)c4c3)cc12`, the pIC50 falls from 6.03 to 5.44 (0.59 log units). The first is the more potent here.

Going from `COC(=O)c1cc(/C(=C/CCN2CCOC2=O)c2cc(C)c3onc(OC)c3c2)cc(Cl)c1OC` to `COC(=O)c1cc(/C(=C/CCN2CCOC2=O)c2cc(C)c3onc(OC)c3c2)cc(C)c1OC`, the pIC50 falls from 5.23 to 4.74 (0.49 log units).

First: COc1noc2c(C)cc(/C(=C\CCN3CCOC3=O)c3cccc(C#N)c3)cc12
Second: COC(=O)c1cc(/C(=C\CCN2CCOC2=O)c2cc(C)c3onc(OC)c3c2)cc(C)c1OC
The pIC50 of the first is 1.79 log units lower: 4.41 for the first, 6.20 for the second. The second is the more potent here.

For `COC(=O)CCC/C=C(/c1cc(C)c2onc(OC)c2c1)c1cc(C)c2oc(=O)n(C)c2c1`, the pIC50 was 6.60.

System: not listed separately
Assay: Cytotoxicity against human MT4 cells by MTT assay
Type: cell-based

In the case of `Cc1ccnc2c1NC(=O)c1cccnc1N2C1CC1` [NEVIRAPINE], the CC50 was > 200 µM.
